A selection: hits, their analogues and other compounds. The true share with any hit is near 2.9%.
SENP1 inh: human SENP1 catalytic domain inhibitors, primary screen, biochemical, FRET, uHTS; Sentrin-specific protease 1 (Homo sapiens), Q9P0U3; recombinant SENP1 catalytic domain, CyPet-SUMO1-YPet FRET cleavage; inhibition, % at 10 µM; 360,000 compounds, 0.21% hits; AID 624204, 2012;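 active = inhibition at least 30% at 10 µM, raw YFP signal under a set limit, fluorescence ratio 0.5 to 1.5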;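 note: 0% = enzyme with DMSO and 100% = no enzyme wells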
Target sequence (Q9P0U3 419-644 limits assumed): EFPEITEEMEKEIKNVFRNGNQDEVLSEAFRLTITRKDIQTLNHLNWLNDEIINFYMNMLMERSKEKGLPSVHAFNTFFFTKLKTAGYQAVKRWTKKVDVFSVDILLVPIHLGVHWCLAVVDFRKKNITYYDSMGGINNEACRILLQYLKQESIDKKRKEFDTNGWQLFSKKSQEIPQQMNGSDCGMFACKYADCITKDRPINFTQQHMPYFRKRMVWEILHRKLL
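Test system: human SENP1 catalytic domain; medium: Tris pH 8 buffer plus EDTA, NaCl, BME, BSA, NP40, catalase; incubation: 50 min reaction at room temperature; technique: FRET, CFP and YFP emission; controls: no-enzyme low control and enzyme-plus-DMSO high control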
SENP7 block: SENP7 protease inhibitors, primary screen, biochemical, luminescence, uHTS; Sentrin-specific protease 7 (Homo sapiens), Q9BQF6; recombinant SENP7, Z-RLRGG-aminoluciferin luminescence, 40 min; inhibition, % at 5 µM; 330,000 compounds, 1.5% hits;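 active = inhibition above about 50% at the single test dose, limit read from the data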;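 note: plate controls were DMSO with enzyme for no effect and no enzyme buffer wells for full effect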
Target sequence (Q9BQF6 706-1050 limits assumed): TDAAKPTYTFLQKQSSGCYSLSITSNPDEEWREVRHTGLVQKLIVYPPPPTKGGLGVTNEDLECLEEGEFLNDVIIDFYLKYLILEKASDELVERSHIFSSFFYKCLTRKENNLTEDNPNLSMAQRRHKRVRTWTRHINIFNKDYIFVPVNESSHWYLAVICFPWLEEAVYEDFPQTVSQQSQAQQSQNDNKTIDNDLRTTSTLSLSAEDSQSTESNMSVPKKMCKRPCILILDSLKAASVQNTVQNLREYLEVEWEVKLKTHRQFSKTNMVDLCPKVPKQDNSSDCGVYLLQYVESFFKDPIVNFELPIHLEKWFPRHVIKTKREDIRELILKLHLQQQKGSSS
SENP8 block-1: SENP8 protease inhibitors, primary screen, biochemical, luminescence; 330,000 compounds, 1.2% hits; purified SENP8, Z-RLRGG-aminoluciferin cleavage; inhibition, % at 10 µM; Sentrin-specific protease 8 (Homo sapiens), Q96LD8; AID 2540, 2010; in the data active = inhibition above about 50%
SENP6 inh: SENP6 protease inhibitors, primary screen, biochemical, luminescence, uHTS | inhibition, % at 10 µM | 330,000 compounds, 1.8% hits | Recombinant SENP6 catalytic domain, aminoluciferin luminescence | AID 2599, 2010;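 active = inhibition above about 50% at the single tested dose, limit read from the data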;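 note: plate controls were DMSO wells with enzyme for no effect and DMSO wells lacking enzyme for full effect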
Apaf-1 inh: inhibitors of human Apaf-1 apoptosome, primary screen, biochemical, DEVD-Rh110 fluorescence, uHTS; Apoptotic protease-activating factor 1 (Homo sapiens), O14727; reconstituted apoptosome caspase-3 activity; inhibition, % at 20 µM; 330,000 compounds, 0.71% hits; active = inhibition of at least 40% at 20 µM;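 note: plate controls were DMSO wells for no effect and DEVD-CHO caspase inhibitor wells for full effect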
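Assay system: Apoptosome proteins | Medium: pH 7.5 Hepes buffer with CHAPS, BSA, DTT | Also added: Cytochrome c and DEVD-Rh110 substrate | Times: 30 min plus 50 min, RT | Detection: Rhodamine 110 fluorescence at Ex 480/Em 540 nm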
SENP8 block-2: human SENP8 protease inhibitors, primary screen, biochemical, fluorescence, Nedd8 protein substrate, uHTS | Sentrin-specific protease 8 (Homo sapiens), Q96LD8 | recombinant SENP8 | inhibition, % at 20 µM | 360,000 compounds, 0.64% hits | AID 602440, 2012; in the data active = inhibition mostly above about 40%, no sharp cut-off; inactive = mostly below about 27%
SENP8 conf: human SENP8 protease inhibitors, confirmation, biochemical, Nedd8 protein substrate, single concentration | shares compounds with SENP8 block-2 | purified SENP8, Nedd8-AMC/pro-Nedd8 cleavage fluorescence, 30 min | inhibition, % at 25 µM | 1,400 compounds, 15% hits; in the data active = inhibition mostly above about 39%, no sharp cut-off; inactive = mostly below about 34%
* marks the source's active call; other numbers are inactive results; / = no result given.

SMILES | SENP1 inh | SENP7 block | SENP8 block-1 | SENP6 inh | Apaf-1 inh | SENP8 block-2 | SENP8 conf
CCOC(=O)N1CCC(Nc2ccc(N3C(=O)C4CCCCC4C3=O)cc2[N+](=O)[O-])CC1 (stereo unspecified) | 3 | 8 | 1 | -22 | 18 | 38* | 22
COc1cc(C)c(S(=O)(=O)NCc2cccs2)cc1C | 0 | 14 | -10 | -13 | 4 | 41* | 11
Cc1ccc(NC(=O)c2ccc(N3CCOCC3)c([N+](=O)[O-])c2)cc1S(=O)(=O)N1CCOCC1 | 2 | 7 | -3 | -3 | 19 | 44* | 30
CCOc1ccc(NC(=O)CCN2C(=O)c3ccccc3C2=O)cc1 | 3 | -7 | -8 | 11 | 1 | 8 | /
c1ccc2nc(-c3nccs3)ccc2c1 | 0 | 17 | -8 | 2 | -32 | -137 | /
COCn1c(-c2ccc(OC)c(OC)c2)nc2ccccc21 | 0 | 14 | -3 | 4 | 7 | -20 | /
Cc1cnc(C(=O)Nc2ccccc2-n2cccc2)cn1 | 1 | 5 | 4 | -2 | -5 | 13 | /
Cc1nnc(SCC(=O)NC2CCCCCC2)n1C(C)C | 1 | -10 | 4 | -9 | -18 | 11 | /
CCCCNC(=O)CN1C(=O)NC2(CCOc3ccccc32)C1=O (stereo unspecified) | 2 | -6 | 6 | -2 | -1 | 2 | /
O=C(OCc1ccc(Cl)c(Cl)c1)c1cnccn1 | 2 | 1 | -17 | 9 | 14 | 45* | -9
CN1c2ccccc2N(C)C1(C)c1cccc2ccccc12 | -25 | 6 | 1 | 20 | 19 | -273 | /
CC1CCN(c2ccc(NC(=S)NC(=O)c3ccco3)cc2)CC1 | 3 | -8 | -6 | -17 | 12 | 42* | 12
C=CCc1ccc(OC)c(OC)c1 | 6 | -5 | 1 | -6 | -1 | 52* | 15
CCCC(=O)N1CCN(c2ccc(NC(=O)c3ccc(N4CCCC4)c([N+](=O)[O-])c3)cc2Cl)CC1 | 2 | 8 | 7 | -8 | -17 | 45* | 18
O=C1CCC[C@H]2c3[nH]c4ccccc4c3CCN12 | -2 | 7 | 3 | -10 | -4 | 68* | 6
CCNc1nc(NC(C)C)nc(N(C#N)C(C)C(=O)N(C)C)n1 (stereo unspecified) | -1 | 4 | 7 | 17 | -9 | 45* | -10
O/N=C/c1ccc2ccccc2n1 | 2 | 2 | -6 | 7 | -50 | 32 | /
O=c1[nH]cnc2c1ccn2C1OC(CO)C(O)C1O (stereo unspecified) | 0 | / | / | / | / | 41* | 9
Cc1cscc1-c1ccc(C(=O)Nc2c(C)cccc2C)o1 | 2 | / | / | / | / | 14 | /
CCC(CC)C(=O)N(C)c1c(C)nc2c(OCC=C(C)C)cccn12 | 3 | / | / | / | / | 40* | 26
COC(=O)CSc1nc2ccccc2o1 | 1 | 4 | 2 | -5 | 3 | 8 | /
CC(=O)c1ccc(N2CCN(C(=O)CNS(=O)(=O)c3ccc4c(c3)OCCCO4)CC2)c(F)c1 | 2 | -17 | -19 | -15 | 15 | -39 | /
O=C(C=Cc1ccc2c(c1)OCO2)c1ccccc1 | -11 | / | / | / | / | -57 | /
COc1cc(NC(C)CCCNC(C)C)c2ncccc2c1OC (stereo unspecified) | 10 | / | / | / | / | 9 | /
CCCCn1c(O)c2n(c1=O)Cc1ccccc1N=C2c1ccccc1 | 2 | / | / | / | / | 38 | /
SMILES | SENP1 inh | SENP7 block | SENP8 block-1 | SENP6 inh | Apaf-1 inh | SENP8 block-2 | SENP8 conf
CCOC(=O)c1ccc(NC(=O)CCN2C(=O)C3CC=CCC3C2=O)cc1 (stereo unspecified) | 1 | 1 | 2 | -2 | 1 | 34* | 7
COc1cc(C(=O)OC2CC3CCC2(C)C3(C)C)ccc1OC(C)=O (stereo unspecified) | 1 | -4 | -7 | 2 | 8 | 62* | 7
CC(/C=N/NC(=O)Cc1cccs1)=C\c1ccccc1 | 2 | 3 | -15 | -12 | 10 | 27 | /
Cc1ccc(Sc2cc(NCCCO)c([N+](=O)[O-])c3nonc23)cc1 | -16 | 5 | 5 | 37 | 8 | 44* | 48*
CCc1ccc2c(c1)c1nnc(NN)nc1n2C | -1 | -6 | 6 | 13 | 16 | 64* | -4
Oc1ccc(Br)cc1CNc1cnc2ccccc2c1 | -10 | -7 | -6 | 6 | 11 | -330 | /
Cc1[nH]c2ccccc2c1CC#N | -7 | 0 | -5 | -9 | 5 | 2 | /
CCN(CC)C(=O)C1=C(C)N(Cc2ccc(OC)cc2)C(=O)C(CC(=O)NCCCN(C)C)C1 (stereo unspecified) | 2 | / | / | / | / | -21 | /
COc1ccc(C(=O)N=C2SC3CS(=O)(=O)CC3N2c2ccc(N(C)C)cc2)cc1OC (stereo unspecified) | 5 | -1 | 16 | 1 | 4 | -15 | /
CC1(c2ccccc2)CC(C)(C)n2c(O)c(C3=NC(=S)NC3=O)c3cccc1c32 (stereo unspecified) | 2 | 3 | -1 | -7 | 19 | 50* | 16
Cc1cccc(-c2nc3c(c(SCC(=O)N4CCOCC4)n2)COC(C)(C)C3)c1 | -2 | 7 | -2 | 15 | 9 | 10 | /
Cc1cc(F)ccc1-c1cc(C(=O)NC2CCCCC2)[nH]n1 | 3 | / | / | / | / | -2 | /
COc1ccc(NC(=O)COC(=O)c2ccc(S(=O)(=O)N3CCCCC3)cc2)c(OC)c1 | 3 | / | / | / | / | 10 | /
COc1cc(/C=C/C(=O)OCC(=O)Nc2cc(C)c(C)cc2[N+](=O)[O-])ccc1O | 3 | 1 | 2 | 12 | -71 | 8 | /
C=C(C)Cn1c(NCCOC)nc2c1c(=O)[nH]c(=O)n2C | 1 | 0 | -6 | -3 | -40 | 40* | 9
Cn1c(NNC(=O)c2c(F)cccc2F)cc(=O)n(C)c1=O | -111 | 7 | 6 | -10 | -13 | 48* | 48*
